This note sets out measurements from ChEMBL document CHEMBL1687687, “Identification of a New Series of STAT3 Inhibitors by Virtual Screening” (ACS Med Chem Lett, 2010).

What all share (type): cell-based
In assay [1] the target is T1, Signal transducer and activator of transcription 3 (Homo sapiens, UniProt P40763). Description: Inhibition of STAT3 dimerization transfected in HEK293 cells at 100 uM after 24 hrs followed by 1 hr stimulation with 50 ng/ml IL-6 by FRET assay. The following applies: 10 uM, in the assay text read “at 10 uM” for “at 100 uM”. Put shortly:
(§1)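 Cell-based FRET dimerization read-out in HEK293 cells co-expressing STAT3-CFP and STAT3-YFP. Cells were pretreated with compound before IL-6 stimulation, and the FRET signal from the STAT3–STAT3 interaction was measured. Values are given as percent inhibition of the signal.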

Assay [2] has as its target T1, Signal transducer and activator of transcription 3. Put plainly: Inhibition of STAT3 transcriptional activity in human HeLa cells at 100 uM by luciferase reporter gene assay. Put shortly: (§2)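 STAT3-dependent luciferase reporter gene assay in HeLa cells. Activity is reported as percent inhibition at a single 100 μM concentration, or as an IC50.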
The target is the same in assay [3]. Description: Inhibition of STAT3 transcriptional activity in human HeLa cells by luciferase reporter gene assay. Put shortly:
as §2

Assay [4] has the same target. Put plainly: Inhibition of STAT3 dimerization transfected in HEK293 cells at 50 uM after 24 hrs followed by 1 hr stimulation with 50 ng/ml IL-6 by FRET assay. Put shortly: as §1

T1 sequence (P40763 whole entry): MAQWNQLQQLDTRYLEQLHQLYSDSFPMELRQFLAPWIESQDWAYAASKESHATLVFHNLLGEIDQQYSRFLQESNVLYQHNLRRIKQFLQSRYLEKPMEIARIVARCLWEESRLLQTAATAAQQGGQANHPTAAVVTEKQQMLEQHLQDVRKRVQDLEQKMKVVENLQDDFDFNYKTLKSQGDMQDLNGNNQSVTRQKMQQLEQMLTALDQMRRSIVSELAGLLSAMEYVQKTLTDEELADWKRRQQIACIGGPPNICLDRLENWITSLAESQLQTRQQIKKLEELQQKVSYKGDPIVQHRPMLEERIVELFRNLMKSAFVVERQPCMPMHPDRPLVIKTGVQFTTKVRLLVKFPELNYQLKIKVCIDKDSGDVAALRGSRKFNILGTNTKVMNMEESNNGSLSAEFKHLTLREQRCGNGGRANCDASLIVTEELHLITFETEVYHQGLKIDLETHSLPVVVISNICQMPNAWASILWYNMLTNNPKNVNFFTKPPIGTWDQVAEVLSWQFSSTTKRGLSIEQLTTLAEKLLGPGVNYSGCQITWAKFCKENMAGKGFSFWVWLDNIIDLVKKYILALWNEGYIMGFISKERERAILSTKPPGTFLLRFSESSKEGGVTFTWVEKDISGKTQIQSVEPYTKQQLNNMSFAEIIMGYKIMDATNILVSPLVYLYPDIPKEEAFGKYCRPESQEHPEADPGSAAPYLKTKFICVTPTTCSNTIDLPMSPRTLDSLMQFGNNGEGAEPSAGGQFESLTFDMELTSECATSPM

Take `O=C(Nc1nnc(-c2ccoc2)o1)c1cc(-c2ccccc2)nc2ccccc12`: the inhibition in assay [1] is 8%; in assay [2] it was 103%; in assay [4] it was 55%. For the same molecule, in assay [3], the IC50 turned out to be 72 µM.
As to `O=C(Nc1nnc(-c2ccccc2Cl)o1)c1cc(-c2ccccc2)nc2ccccc12`, in assay [2], the inhibition is 5%.
For the molecule `O=C(Nc1nnc(-c2ccc(Cl)cc2)o1)c1cc(-c2ccccc2)nc2ccccc12`, the inhibition in assay [2] is 115%. Besides, half-maximal inhibition in assay [3] (IC50) required 61 µM.
`CCOC(=O)c1nnc(NC(=O)c2cc(-c3ccccc3)nc3ccccc23)o1`: in assay [2], the inhibition was determined as 38%.
Consider `O=C(Nc1nnc(-c2ccco2)o1)c1cc(-c2cccs2)nc2ccccc12`, for which the inhibition was found to be 18% in assay [1], 91% in assay [2] and 56% in assay [4]. The same molecule showed an IC50 in assay [3] of 63 µM.
For `O=C(Nc1nnc(-c2ccco2)o1)c1cc(-c2ccccn2)nc2ccccc12`, the inhibition in assay [2] worked out at 5%.
Regarding `O=C(Nc1nnc(-c2ccccc2)o1)c1cc(-c2ccccc2)nc2ccccc12`, the figures for the inhibition in assay [1], in assay [2] and in assay [4] were 43%, 105% and 60%, respectively. In addition, half-maximal inhibition in assay [3] (IC50) was put at 66 µM.
In the case of `O=C(Nc1nnc(-c2ccco2)o1)c1cc(N2CCCCC2)nc2ccccc12`, the inhibition in assay [2] was -7%.
Same read-out and setting: for `CCc1nnc(NC(=O)c2cc(-c3ccccc3)nc3ccccc23)o1` the value was 33%.
As to `O=C(Nc1nnc(Cc2ccccc2)o1)c1cc(-c2ccccc2)nc2ccccc12`, the inhibition in assay [1] was 25%; in assay [2] it was 82%; in assay [4], 61%. The IC50 in assay [3] was found to be 75 µM.
Consider `O=C(Nc1nnc(-c2ccco2)s1)c1cc(-c2ccccc2)nc2ccccc12`, for which the inhibition in assay [2] is 26%.
With `O=C(Nc1nnc(-c2ccco2)o1)c1cc(Cl)nc2ccccc12`, in assay [2], the inhibition came to 43%.
As for `O=C(Nc1nnc(-c2ccco2)o1)c1cc(-c2cccnc2)nc2ccccc12`, in assay [2], the inhibition stood at 12%.
For `O=C(Nc1nnc(-c2ccco2)o1)c1ccnc2ccccc12`, the figures for the inhibition in assay [1], in assay [2] and in assay [4] were -2%, -5% and -4%, respectively.
On to `O=C(Nc1nnc(-c2ccco2)o1)c1cc(-c2ccco2)nc2ccccc12`, for which, in assay [2], the inhibition was determined as 129%. Besides, the IC50 in assay [3] turned out to be 66 µM.
In the case of `Cc1nnc(NC(=O)c2cc(-c3ccccc3)nc3ccccc23)o1`, in assay [2], the inhibition came out at 14%.
`O=C(Nc1nnc(-c2ccco2)o1)c1cc(-c2cccc3ccccc23)nc2ccccc12`: the inhibition in assay [1] came to 14%; in assay [2], 121%; in assay [4], 70%. The molecule also yielded an IC50 in assay [3] of 55 µM.
The matching figures for `O=C(Nc1nnc(-c2cccs2)o1)c1cc(-c2ccccc2)nc2ccccc12`: 36%, 86%, 56% and 75 µM.
